Reference: ChEMBL document CHEMBL3792314, “Synthesis, characterization and biological evaluation of benzothiazoles and tetrahydrobenzothiazoles bearing urea or thiourea moieties as vasorelaxants and inhibitors of the insulin releasing process” (Eur J Med Chem, 2016)
pEC50: −log10 of the molar value. One block for each compound: values may come before it.

Key:
[1] = system: Thoracic aorta; test: Vasorelaxant activity in Wistar rat endothelium-intact thoracic aortic rings assessed relaxation of 30 mM KCl-induced contraction; type: functional
Procedure, shortened: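 Endothelium-intact thoracic aortic rings from female Wistar rats (180–220 g), equilibrated 75 min under 1.8–2.0 g tension, pH 7.4, isometric force transducer. After stable 30 mM KCl plateau (about 15 min), cumulative addition at 1, 10, 30, 50, 100 µM, or 0.1–100 µM for some compounds. EC50 = concentration giving 50% relaxation; mean ± SEM of 4–6 experiments.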

[2] = system: Thoracic aorta; test: Vasorelaxant activity in Wistar rat endothelium-denuded thoracic aortic rings assessed relaxation of 30 mM KCl-induced contraction; type: functional
[3] = system: Thoracic aorta; test: Vasorelaxant activity in Wistar rat thoracic aortic rings assessed relaxation of 30 mM KCl-induced contraction in presence of KATP channel blocker glibenclamide; type: functional
Procedure, shortened: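 Female Wistar rat thoracic aorta rings under 1.8–2.0 g resting tension, pH 7.4. Glibenclamide 10 μM present continuously in bath. Contraction by 30 mM KCl, then cumulative compound addition. EC50 = concentration relaxing the KCl contraction by 50%. Mean ± SEM, n = 3–5.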

[4] = system: Thoracic aorta; test: Vasorelaxant activity in Wistar rat thoracic aortic rings assessed relaxation of 80 mM KCl-induced contraction; type: functional
Procedure, shortened: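 Female Wistar rat (180–220 g) thoracic aortic rings equilibrated 75 min at 1.8–2.0 g tension, pH 7.4. Depolarized with 80 mM KCl, then compounds added cumulatively. EC50 = concentration giving 50% relaxation of the 80 mM KCl contraction. Mean ± SEM, n = 4–5.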

[5] = Inhibition of glucose-induced insulin secretion from Wistar rat pancreatic islets assessed as residual insulin release at 50 uM after 90 mins by radioimmunological assay; type: functional, Pancreatic islet
Procedure, shortened: (§1)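 Islets from adult fed Wistar rats, groups of 10 from the same batch. Preincubated 30 min at 37°C in bicarbonate salt medium with 2.8 mM glucose and 0.5% dialysed albumin, gassed O2/CO2 95:5. Then incubated 90 min at 37°C with 16.7 mM glucose plus compound. Insulin measured by radioimmunoassay against rat insulin standard. Residual secretion expressed as % of drug-free 16.7 mM glucose control.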

[6] = Inhibition of glucose-induced insulin secretion from Wistar rat pancreatic islets assessed as residual insulin release at 10 uM after 90 mins by radioimmunological assay; type: functional, Pancreatic islet; procedure, shortened: as §1
[7] = Inhibition of glucose-induced insulin secretion from Wistar rat pancreatic islets assessed as residual insulin release at 1 uM after 90 mins by radioimmunological assay; type: functional, Pancreatic islet; procedure, shortened: as §1

- pEC50 [1]: 4.89
- pEC50 [2]: 4.92
- pEC50 [3]: 4.63
- pEC50 [4]: 4.57
SMILES: CC(C)(C)NC(=O)Nc1nc2ccc(Br)cc2s1
- Activity [5]: 15.89%
- Residual insulin secretion (% of glucose control) [6]: 77.97%

- pEC50 [1]: 4.73
SMILES: Cc1ccc2nc(NC(=O)NC(C)C)sc2c1

- pEC50 [1]: < 4.00
SMILES: CCc1ccc2nc(NC(=O)NCc3ccccc3)sc2c1

- pEC50 [1]: 4.80
- pEC50 [2]: 4.75
- pEC50 [4]: 4.44
SMILES: CC(C)NC(=O)Nc1nc2ccc([N+](=O)[O-])cc2s1
- Activity [5]: 8.52%
- Residual insulin secretion (% of glucose control) [6]: 62.03%

- pEC50 [1]: 4.97
- pEC50 [2]: 4.83
- pEC50 [3]: 4.71
- pEC50 [4]: 4.51
SMILES: CC(C)(C)NC(=O)Nc1nc2ccc([N+](=O)[O-])cc2s1
- Activity [5]: 11.77%
- Residual insulin secretion (% of glucose control) [6]: 30.98%
- Residual insulin release (% of control) [7]: 83.52%

- pEC50 [1]: 5.68
- pEC50 [2]: 5.32
- pEC50 [3]: 4.71
- pEC50 [4]: 4.85
SMILES: CCCCCNC(=O)Nc1nc2ccc([N+](=O)[O-])cc2s1

- pEC50 [1]: < 4.00
SMILES: Cc1ccc2nc(NC(=S)NCc3ccccc3)sc2c1

- pEC50 [1]: 4.61
SMILES: CCc1ccc2nc(NC(=O)NC(C)C)sc2c1

- pEC50 [1]: 4.28
SMILES: Cc1ccc2nc(NC(=S)NC3CCCCC3)sc2c1

- pEC50 [1]: 4.64
SMILES: CC(C)NC(=O)Nc1nc2ccc(Br)cc2s1

- pEC50 [1]: 4.83
SMILES: CCCCCNC(=O)Nc1nc2ccc(C#N)cc2s1

- pEC50 [1]: 5.56
- pEC50 [2]: 5.33
- pEC50 [3]: 4.81
- pEC50 [4]: 4.82
SMILES: CC(C)(C)NC(=O)Nc1nc2ccc(C#N)cc2s1

- pEC50 [1]: 4.60
SMILES: CCc1ccc2nc(NC(=O)NC(C)(C)C)sc2c1

- pEC50 [1]: 4.45
SMILES: CC(C)NC(=O)Nc1nc2ccccc2s1

Further lines, the compound ahead of its results:

SMILES: O=C(Nc1nc2ccccc2s1)Nc1ccc(C(F)(F)F)cc1Cl
- pEC50 [1]: < 4.00

SMILES: O=C(Nc1nc2ccc(Br)cc2s1)Nc1ccc(C(F)(F)F)cc1Cl
- pEC50 [1]: < 4.00

SMILES: CC(C)(C)NC(=O)Nc1nc2c(s1)CCCC2
- pEC50 [1]: 4.12

SMILES: O=C(Nc1ccc(Cl)cc1)Nc1nc2c(s1)CCCC2
- pEC50 [1]: < 4.00

SMILES: O=C(NCc1ccccc1)Nc1nc2ccc(Br)cc2s1
- pEC50 [1]: 4.19
- Activity [5]: 17.85%
- Residual insulin secretion (% of glucose control) [6]: 82.97%

SMILES: N#Cc1ccc(NC(=S)Nc2nc3c(s2)CCCC3)cc1
- pEC50 [1]: < 4.00

SMILES: CCc1ccc2nc(NC(=S)NCc3ccccc3)sc2c1
- pEC50 [1]: < 4.00

SMILES: CCc1ccc2nc(NC(=O)Nc3ccc(C(F)(F)F)cc3Cl)sc2c1
- pEC50 [1]: < 4.00

SMILES: CC(C)NC(=O)Nc1nc2c(s1)CCCC2
- pEC50 [1]: 4.32

SMILES: O=C(Nc1nc2ccc([N+](=O)[O-])cc2s1)Nc1ccc(C(F)(F)F)cc1Cl
- pEC50 [1]: 4.27

SMILES: CC(C)NC(=S)Nc1nc2c(s1)CCCC2
- pEC50 [1]: < 4.00

SMILES: O=[N+]([O-])c1cccc(NC(=S)Nc2nc3c(s2)CCCC3)c1
- pEC50 [1]: < 4.00

SMILES: N#Cc1ccc(NC(=O)Nc2nc3ccc(Br)cc3s2)cc1
- pEC50 [1]: < 4.00
- Activity [5]: 10.68%
- Residual insulin secretion (% of glucose control) [6]: 11.03%
- Residual insulin release (% of control) [7]: 60.5%

SMILES: CCc1ccc2nc(NC(=S)Nc3cccc([N+](=O)[O-])c3)sc2c1
- pEC50 [1]: < 4.00

SMILES: N#Cc1ccc(NC(=O)Nc2nc3c(s2)CCCC3)cc1
- pEC50 [1]: < 4.00

SMILES: O=C(Nc1ccc(Cl)c(C(F)(F)F)c1)Nc1nc2c(s1)CCCC2
- pEC50 [1]: < 4.00

SMILES: CC1=Nc2ccc(Cl)cc2S(=O)(=O)N1 [DIAZOXIDE]
- pEC50 [1]: 4.63
- pEC50 [2]: 4.64
- pEC50 [3]: < 4.00
- pEC50 [4]: < 4.00
- Activity [5]: 26.7%
- Residual insulin secretion (% of glucose control) [6]: 73.9%
- Residual insulin release (% of control) [7]: 87.5%

SMILES: CC(N/C(=N\C#N)Nc1ccncc1)C(C)(C)C (stereo not drawn) [PINACIDIL ANHYDROUS]
- pEC50 [1]: 6.41
- pEC50 [3]: 5.10
- pEC50 [4]: 4.04
- Activity [5]: 88.8%
- Residual insulin release (% of control) [7]: 97.7%
